In ChEMBL document CHEMBL1138735, “Identification of 1,5-naphthyridine derivatives as a novel series of potent and selective TGF-beta type I receptor inhibitors” (J Med Chem, 2004):
Each block holds one compound with its values, some of them ahead of it.

What was measured:
TGF-beta receptor type-1 [1] = molecular target: T1, TGF-beta receptor type-1 (Homo sapiens, UniProt P36897); test: Binding affinity to Activin A receptor type II-like kinase (ALK5) in fluorescence polarization binding assay; Range is (3.221-19.588)
T1 sequence (P36897 whole entry): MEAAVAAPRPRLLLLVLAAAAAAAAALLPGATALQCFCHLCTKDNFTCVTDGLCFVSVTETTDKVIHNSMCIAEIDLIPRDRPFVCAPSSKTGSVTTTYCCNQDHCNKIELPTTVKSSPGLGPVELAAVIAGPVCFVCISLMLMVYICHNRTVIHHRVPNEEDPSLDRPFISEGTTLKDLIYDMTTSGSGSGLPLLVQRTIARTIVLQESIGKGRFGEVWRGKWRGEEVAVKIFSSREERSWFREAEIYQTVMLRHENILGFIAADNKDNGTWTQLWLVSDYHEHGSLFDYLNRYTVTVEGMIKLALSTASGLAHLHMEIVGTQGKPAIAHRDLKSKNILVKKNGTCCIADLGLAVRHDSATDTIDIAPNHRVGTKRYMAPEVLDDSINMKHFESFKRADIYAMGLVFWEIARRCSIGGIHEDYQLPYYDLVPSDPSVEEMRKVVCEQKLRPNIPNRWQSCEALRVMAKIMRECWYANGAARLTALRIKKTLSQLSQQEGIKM
Method in brief: (§1)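 Purified recombinant GST-ALK5 (residues 198–503), final 10 nM by active-site titration, in 62.5 mM HEPES pH 7.5, 1 mM DTT, 12.5 mM MgCl2, 1.25 mM CHAPS with 1 nM rhodamine green-labelled ATP-competitive ligand. Test compound added over a concentration range; plates read immediately for fluorescence polarization (ex 485/em 530 nm). Binding pIC50 from concentration–response curves; means of two or more experiments, mean pIC50 converted to IC50, with 95% confidence limits.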

TGF-beta receptor type-1 [2] = molecular target: T1, TGF-beta receptor type-1; test: Stimulation of Transforming growth factor beta receptor I kinase in HepG2 cells; format: functional, cell-based
TGF-beta receptor type-1 [3] = molecular target: T1, TGF-beta receptor type-1; test: Binding affinity to Activin A receptor type II-like kinase (ALK5) in fluorescence polarization binding assay; Range is (0.021-0.042)
Method in brief: as §1, with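 “series, plate” for “range; plates”, “by” for “for”, “mean” for “means”, “95% confidence limits” for “mean pIC50”, “IC50.” for “IC50, with 95% confidence limits.”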

TGF-beta receptor type-1 [4] = molecular target: T1, TGF-beta receptor type-1; test: Binding affinity to Activin A receptor type II-like kinase (ALK5) in fluorescence polarization binding assay; Range is (0.289-3.621); method in brief: as §1
TGF-beta receptor type-1 [5] = molecular target: T1, TGF-beta receptor type-1; test: Binding affinity to Activin A receptor type II-like kinase (ALK5) in fluorescence polarization binding assay; Range is (0.029-0.032)
TGF-beta receptor type-1 [6] = molecular target: T1, TGF-beta receptor type-1; test: Inhibition of recombinant Activin A receptor type II-like kinase (ALK5) expressed in baculovirus/Sf9 cells; format: cell-based
MAP kinase p38 [7] = molecular target: T2, MAP kinase p38 (Homo sapiens, UniProt O15264+Q15759+Q16539+P53778); test: Displacement of ATP from p38 MAP kinase by fluorescence polarization assay; format: protein assay
Method in brief: (§2)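 p38 MAP kinase binding measured by fluorescence polarization: displacement of a fluorescently labelled ATP-competitive inhibitor by a compound concentration series gives a binding IC50. Runs were duplicated or repeated as three separate experiments; 95% confidence limits on pIC50 were converted to IC50 limits.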

TGF-beta receptor type-1 [8] = molecular target: T1, TGF-beta receptor type-1; test: Binding affinity to Activin A receptor type II-like kinase (ALK5) in fluorescence polarization binding assay; Range is (0.356-4.455)
Method in brief: as §1, with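 “series, plate” for “range; plates”, “by” for “for”, “mean” for “means”, “95% confidence limits” for “mean pIC50”, “IC50.” for “IC50, with 95% confidence limits.”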

TGF-beta receptor type-1 [9] = molecular target: T1, TGF-beta receptor type-1; test: Binding affinity for Activin A receptor type II-like kinase (ALK5) in fluorescence polarization binding assay; method in brief: as §1
TGF-beta receptor type-1 [10] = molecular target: T1, TGF-beta receptor type-1; test: Binding affinity to Activin A receptor type II-like kinase (ALK5) in fluorescence polarization binding assay; Range is (1.375-9.154)
Method in brief: as §1, with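 “series, plate” for “range; plates”, “by” for “for”, “mean” for “means”, “95% confidence limits” for “mean pIC50”, “IC50.” for “IC50, with 95% confidence limits.”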

TGF-beta receptor type-1 [11] = molecular target: T1, TGF-beta receptor type-1; test: Binding affinity to Activin A receptor type II-like kinase (ALK5) in fluorescence polarization binding assay; Range is (2.423-6.540); method in brief: as §1
TGF-beta receptor type-1 [12] = molecular target: T1, TGF-beta receptor type-1; test: Binding affinity to Activin A receptor type II-like kinase (ALK5) in fluorescence polarization binding assay; Range is (0.783-1.764)
Method in brief: as §1, with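 “series, plate” for “range; plates”, “by” for “for”, “mean” for “means”, “95% confidence limits” for “mean pIC50”, “IC50.” for “IC50, with 95% confidence limits.”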

TGF-beta receptor type-1 [13] = molecular target: T1, TGF-beta receptor type-1; test: Binding affinity to Activin A receptor type II-like kinase (ALK5) in fluorescence polarization binding assay; Range is (5.326-22.574)
Method in brief: as §1, with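 “series, plate” for “range; plates”, “by” for “for”, “mean” for “means”, “95% confidence limits” for “mean pIC50”, “IC50.” for “IC50, with 95% confidence limits.”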

TGF-beta receptor type-1 [14] = molecular target: T1, TGF-beta receptor type-1
TGF-beta receptor type-1 [15] = molecular target: T1, TGF-beta receptor type-1; test: Binding affinity to Activin A receptor type II-like kinase (ALK5) in fluorescence polarization binding assay; Range is (0.864-3.661); method in brief: as §1
TGF-beta receptor type-1 [16] = molecular target: T1, TGF-beta receptor type-1; test: Binding affinity to Activin A receptor type II-like kinase (ALK5) in fluorescence polarization binding assay; Range is (0.038-0.042)
Method in brief: as §1, with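 “series, plate” for “range; plates”, “by” for “for”, “mean” for “means”, “95% confidence limits” for “mean pIC50”, “IC50.” for “IC50, with 95% confidence limits.”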

MAP kinase p38 [17] = molecular target: T2, MAP kinase p38; test: Displacement of ATP from Mitogen-activated protein kinase p38 in fluorescence polarization assay; Range is (0.242-0.545); method in brief: as §2
TGF-beta receptor type-1 [18] = molecular target: T1, TGF-beta receptor type-1; remark: listed apart in the source
MAP kinase p38 [19] = molecular target: T2, MAP kinase p38; test: Displacement of ATP from Mitogen-activated protein kinase p38 in fluorescence polarization assay; Range is (0.208-1.155); method in brief: as §2
TGF-beta receptor type-1 [20] = molecular target: T1, TGF-beta receptor type-1; remark: listed apart in the source
[21] = molecular target: Mitogen-activated protein kinase 8 (Homo sapiens, UniProt P45983); test: Inhibition of c-Jun N-terminal kinase 1-alpha 1 binding in fluorescence polarization assay
[22] = molecular target: Mitogen-activated protein kinase kinase kinase 11 (Homo sapiens, UniProt Q16584); test: Inhibition of MLK3 kinase binding in fluorescence polarization assay
[23] = molecular target: Proto-oncogene tyrosine-protein kinase LCK (Mus musculus, UniProt P06240); test: Inhibition of p56 Lck tyrosine kinase binding in HTRF assay
[24] = molecular target: Ribosomal protein S6 kinase alpha-5 (Homo sapiens, UniProt O75582); test: Inhibition of MSK-1 kinase binding in fluorescence polarization assay
[25] = molecular target: Mitogen-activated protein kinase 10 (Homo sapiens, UniProt P53779); test: Inhibition of c-Jun N-terminal kinase 3-alpha binding in HTRF assay
[26] = molecular target: Serine/threonine-protein kinase B-raf (Homo sapiens, UniProt P15056); test: Inhibition of Protein kinase Raf-B binding in fluorescence polarization assay
[27] = molecular target: T3, Tyrosine-protein kinase ITK/TSK (Homo sapiens, UniProt Q08881)
T3 sequence (Q08881 whole entry): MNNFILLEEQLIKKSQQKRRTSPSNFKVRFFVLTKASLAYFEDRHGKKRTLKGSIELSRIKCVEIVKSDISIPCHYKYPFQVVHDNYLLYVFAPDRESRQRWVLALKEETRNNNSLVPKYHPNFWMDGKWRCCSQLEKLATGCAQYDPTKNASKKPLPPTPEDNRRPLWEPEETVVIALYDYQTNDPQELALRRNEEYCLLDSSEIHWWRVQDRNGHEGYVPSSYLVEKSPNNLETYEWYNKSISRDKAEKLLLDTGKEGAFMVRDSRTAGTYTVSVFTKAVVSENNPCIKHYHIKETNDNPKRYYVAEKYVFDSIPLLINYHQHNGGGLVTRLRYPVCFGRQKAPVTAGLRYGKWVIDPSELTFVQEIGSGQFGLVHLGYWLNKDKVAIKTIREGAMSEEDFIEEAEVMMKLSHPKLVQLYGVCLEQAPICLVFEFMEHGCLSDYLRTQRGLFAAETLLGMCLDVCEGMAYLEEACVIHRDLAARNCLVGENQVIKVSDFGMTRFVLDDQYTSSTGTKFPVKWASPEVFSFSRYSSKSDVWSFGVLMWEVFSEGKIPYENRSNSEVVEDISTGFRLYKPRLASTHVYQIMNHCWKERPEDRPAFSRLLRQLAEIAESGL

Ribosomal protein S6 kinase alpha-5, sequence (O75582 whole entry): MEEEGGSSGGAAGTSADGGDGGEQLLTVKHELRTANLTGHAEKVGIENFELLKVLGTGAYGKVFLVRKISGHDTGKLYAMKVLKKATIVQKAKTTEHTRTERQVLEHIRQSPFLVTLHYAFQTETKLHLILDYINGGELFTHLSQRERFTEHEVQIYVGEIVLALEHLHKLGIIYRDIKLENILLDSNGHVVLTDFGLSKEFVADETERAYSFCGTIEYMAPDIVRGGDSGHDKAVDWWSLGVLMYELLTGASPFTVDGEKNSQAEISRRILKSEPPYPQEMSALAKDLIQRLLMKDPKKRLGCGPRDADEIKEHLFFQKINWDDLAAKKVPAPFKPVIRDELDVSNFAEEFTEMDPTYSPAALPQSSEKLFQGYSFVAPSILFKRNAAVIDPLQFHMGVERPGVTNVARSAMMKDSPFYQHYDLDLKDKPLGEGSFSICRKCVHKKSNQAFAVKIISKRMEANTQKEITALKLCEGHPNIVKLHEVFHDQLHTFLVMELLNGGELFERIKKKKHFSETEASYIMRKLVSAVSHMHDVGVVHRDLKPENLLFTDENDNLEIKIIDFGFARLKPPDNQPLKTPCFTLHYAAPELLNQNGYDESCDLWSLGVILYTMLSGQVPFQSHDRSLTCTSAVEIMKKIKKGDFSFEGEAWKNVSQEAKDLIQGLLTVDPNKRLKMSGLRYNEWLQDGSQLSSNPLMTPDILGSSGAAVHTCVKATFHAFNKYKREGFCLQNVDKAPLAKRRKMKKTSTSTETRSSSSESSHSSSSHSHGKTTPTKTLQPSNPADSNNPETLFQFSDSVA
Mitogen-activated protein kinase 8, sequence (P45983 whole entry): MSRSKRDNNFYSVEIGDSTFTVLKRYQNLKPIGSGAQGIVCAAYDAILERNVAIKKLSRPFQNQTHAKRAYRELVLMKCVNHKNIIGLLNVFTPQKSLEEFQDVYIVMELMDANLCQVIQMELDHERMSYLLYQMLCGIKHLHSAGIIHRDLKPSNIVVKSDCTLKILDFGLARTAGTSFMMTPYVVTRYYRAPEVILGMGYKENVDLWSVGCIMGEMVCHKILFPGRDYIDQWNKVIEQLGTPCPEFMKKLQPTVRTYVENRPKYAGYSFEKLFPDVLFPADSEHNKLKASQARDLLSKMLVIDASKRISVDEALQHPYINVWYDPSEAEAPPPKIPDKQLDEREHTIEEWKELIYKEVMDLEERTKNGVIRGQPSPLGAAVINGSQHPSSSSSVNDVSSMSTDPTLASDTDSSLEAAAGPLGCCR
Mitogen-activated protein kinase kinase kinase 11, sequence (Q16584 whole entry): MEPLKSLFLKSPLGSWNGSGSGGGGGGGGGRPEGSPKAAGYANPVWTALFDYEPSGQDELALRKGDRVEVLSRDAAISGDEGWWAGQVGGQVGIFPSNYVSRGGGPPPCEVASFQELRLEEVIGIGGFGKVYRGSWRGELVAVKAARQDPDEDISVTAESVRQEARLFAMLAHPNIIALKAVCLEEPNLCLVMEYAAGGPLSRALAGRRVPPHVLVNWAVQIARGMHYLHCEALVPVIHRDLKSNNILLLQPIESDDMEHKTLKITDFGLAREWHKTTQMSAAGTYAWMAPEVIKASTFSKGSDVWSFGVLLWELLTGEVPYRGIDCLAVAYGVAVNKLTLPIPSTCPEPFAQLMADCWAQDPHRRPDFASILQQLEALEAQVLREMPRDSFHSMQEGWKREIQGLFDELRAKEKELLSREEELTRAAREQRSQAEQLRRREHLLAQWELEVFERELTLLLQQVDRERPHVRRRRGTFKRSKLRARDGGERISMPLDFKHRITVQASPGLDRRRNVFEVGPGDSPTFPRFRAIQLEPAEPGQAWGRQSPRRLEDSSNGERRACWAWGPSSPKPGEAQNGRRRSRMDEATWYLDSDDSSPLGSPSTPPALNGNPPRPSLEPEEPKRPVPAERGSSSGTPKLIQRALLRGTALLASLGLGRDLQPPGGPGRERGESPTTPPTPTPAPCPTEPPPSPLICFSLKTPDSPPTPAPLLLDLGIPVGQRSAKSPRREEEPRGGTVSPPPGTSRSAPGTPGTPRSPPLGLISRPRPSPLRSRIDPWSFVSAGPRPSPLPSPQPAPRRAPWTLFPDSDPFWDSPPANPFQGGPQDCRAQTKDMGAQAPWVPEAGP
Serine/threonine-protein kinase B-raf, sequence (P15056 whole entry): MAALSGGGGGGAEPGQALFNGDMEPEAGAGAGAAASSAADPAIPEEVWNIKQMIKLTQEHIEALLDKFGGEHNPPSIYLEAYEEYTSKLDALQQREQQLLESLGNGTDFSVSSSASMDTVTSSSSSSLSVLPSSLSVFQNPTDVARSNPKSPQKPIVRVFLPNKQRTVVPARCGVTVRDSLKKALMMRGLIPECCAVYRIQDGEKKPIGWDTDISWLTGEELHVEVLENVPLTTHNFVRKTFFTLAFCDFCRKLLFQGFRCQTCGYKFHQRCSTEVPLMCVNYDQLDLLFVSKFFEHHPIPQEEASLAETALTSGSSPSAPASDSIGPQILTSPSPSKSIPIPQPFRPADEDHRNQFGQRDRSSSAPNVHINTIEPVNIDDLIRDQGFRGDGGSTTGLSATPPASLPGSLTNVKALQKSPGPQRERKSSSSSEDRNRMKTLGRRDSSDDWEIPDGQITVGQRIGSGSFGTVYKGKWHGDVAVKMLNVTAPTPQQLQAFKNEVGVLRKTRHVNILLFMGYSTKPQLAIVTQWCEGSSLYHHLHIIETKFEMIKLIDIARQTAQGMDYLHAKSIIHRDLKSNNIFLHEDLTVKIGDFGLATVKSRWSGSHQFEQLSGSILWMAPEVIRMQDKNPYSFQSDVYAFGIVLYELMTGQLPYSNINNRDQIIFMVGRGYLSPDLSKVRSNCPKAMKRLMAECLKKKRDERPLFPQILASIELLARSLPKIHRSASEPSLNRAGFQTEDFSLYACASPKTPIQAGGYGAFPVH
Mitogen-activated protein kinase 10, sequence (P53779 whole entry): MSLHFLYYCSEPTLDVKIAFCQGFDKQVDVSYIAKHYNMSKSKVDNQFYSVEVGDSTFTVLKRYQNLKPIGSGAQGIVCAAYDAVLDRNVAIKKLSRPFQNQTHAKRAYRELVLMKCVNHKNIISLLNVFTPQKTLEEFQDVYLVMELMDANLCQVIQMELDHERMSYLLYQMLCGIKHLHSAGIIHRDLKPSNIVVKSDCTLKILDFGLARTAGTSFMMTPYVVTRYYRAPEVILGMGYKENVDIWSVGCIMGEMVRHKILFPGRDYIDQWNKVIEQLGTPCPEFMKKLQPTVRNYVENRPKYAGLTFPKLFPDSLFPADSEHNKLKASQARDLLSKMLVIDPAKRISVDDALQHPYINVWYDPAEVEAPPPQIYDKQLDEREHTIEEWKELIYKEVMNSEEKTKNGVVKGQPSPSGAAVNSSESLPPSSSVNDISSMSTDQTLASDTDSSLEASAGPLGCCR
Proto-oncogene tyrosine-protein kinase LCK, sequence (P06240 whole entry): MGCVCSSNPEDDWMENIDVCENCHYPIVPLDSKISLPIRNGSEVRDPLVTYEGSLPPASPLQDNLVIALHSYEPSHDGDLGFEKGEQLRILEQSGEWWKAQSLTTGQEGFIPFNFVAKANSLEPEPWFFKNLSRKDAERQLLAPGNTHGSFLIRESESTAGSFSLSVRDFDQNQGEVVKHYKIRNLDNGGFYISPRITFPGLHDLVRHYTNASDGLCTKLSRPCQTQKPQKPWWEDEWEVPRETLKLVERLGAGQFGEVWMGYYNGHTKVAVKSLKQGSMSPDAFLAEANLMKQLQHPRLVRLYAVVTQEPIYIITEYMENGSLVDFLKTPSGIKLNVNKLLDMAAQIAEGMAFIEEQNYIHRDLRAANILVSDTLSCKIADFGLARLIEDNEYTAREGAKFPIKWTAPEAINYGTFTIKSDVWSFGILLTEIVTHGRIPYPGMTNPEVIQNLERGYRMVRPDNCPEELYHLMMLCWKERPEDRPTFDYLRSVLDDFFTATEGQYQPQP

IC50 (TGF-beta receptor type-1 [1]): 7940 nM
IC50 (TGF-beta receptor type-1 [2]): > 10000 nM
SMILES: Nc1nc(-c2ccccn2)c(-c2ccnc3ncccc23)s1

IC50 (TGF-beta receptor type-1 [3]): 30 nM
IC50 (TGF-beta receptor type-1 [2]): 220 nM
SMILES: Cc1ccnc2ccc(-c3sc(N)nc3-c3ccccn3)nc12

IC50 (TGF-beta receptor type-1 [4]): 1020 nM
IC50 (TGF-beta receptor type-1 [2]): > 10000 nM
SMILES: Nc1nc(-c2cc(Cl)ccn2)c(-c2ccnc3ccccc23)s1

IC50 (TGF-beta receptor type-1 [5]): 30 nM
IC50 (TGF-beta receptor type-1 [6]): 19 nM
IC50 (TGF-beta receptor type-1 [2]): 50 nM
IC50 (MAP kinase p38 [7]): > 16000 nM
SMILES: c1ccc(-c2n[nH]cc2-c2ccc3ncccc3n2)nc1

IC50 (TGF-beta receptor type-1 [8]): 1250 nM
IC50 (TGF-beta receptor type-1 [2]): 6670 nM
SMILES: Nc1nc(-c2ccccc2F)c(-c2ccnc3ccccc23)s1

IC50 (TGF-beta receptor type-1 [9]): > 10000 nM
IC50 (TGF-beta receptor type-1 [2]): > 10000 nM
SMILES: COc1ccccc1-c1nc(N)sc1-c1ccnc2ccccc12

IC50 (TGF-beta receptor type-1 [10]): 3540 nM
IC50 (TGF-beta receptor type-1 [2]): > 10000 nM
SMILES: Nc1nc(-c2ccccn2)c(-c2ccc3ccccc3n2)s1

IC50 (TGF-beta receptor type-1 [9]): > 10000 nM
IC50 (TGF-beta receptor type-1 [2]): > 10000 nM
SMILES: Cc1ccc(-c2nc(N)sc2-c2ccnc3ccccc23)nc1

IC50 (TGF-beta receptor type-1 [2]): > 10000 nM
IC50 (TGF-beta receptor type-1 [11]): 3980 nM
SMILES: Nc1nc(-c2cccnc2)c(-c2ccnc3ccccc23)s1

IC50 (MAP kinase p38 [7]): > 16000 nM
SMILES: Cc1cccc(-c2nc(N)sc2-c2ccc3ncccc3n2)n1

IC50 (TGF-beta receptor type-1 [9]): > 10000 nM
IC50 (TGF-beta receptor type-1 [2]): > 10000 nM
SMILES: CCOc1ccc2nc(-c3sc(N)nc3-c3ccccn3)ccc2n1

IC50 (TGF-beta receptor type-1 [2]): 6580 nM
IC50 (TGF-beta receptor type-1 [12]): 1170 nM
SMILES: Nc1nc(-c2nccs2)c(-c2ccnc3ccccc23)s1

IC50 (TGF-beta receptor type-1 [13]): 11000 nM
IC50 (TGF-beta receptor type-1 [2]): > 10000 nM
SMILES: Nc1nc(-c2ccccn2)c(-c2cccc3ccccc23)s1

SMILES: Cc1ccc2nccc(-c3sc(N)nc3-c3ccccn3)c2n1
IC50 (TGF-beta receptor type-1 [14]): 380 nM
IC50 (TGF-beta receptor type-1 [2]): 260 nM

IC50 (TGF-beta receptor type-1 [2]): > 10000 nM
IC50 (TGF-beta receptor type-1 [15]): 1770 nM
SMILES: Nc1nc(-c2ccc(Cl)cn2)c(-c2ccnc3ccccc23)s1

IC50 (TGF-beta receptor type-1 [16]): 40 nM
IC50 (TGF-beta receptor type-1 [6]): 20 nM
IC50 (TGF-beta receptor type-1 [2]): 120 nM
IC50 (MAP kinase p38 [7]): > 16000 nM
SMILES: Nc1nc(-c2ccccn2)c(-c2ccc3ncccc3n2)s1 [GW693481X]

SMILES: Nc1nc(-c2cccc(Cl)c2)c(-c2ccc3ncccc3n2)s1 [GW780159X]
IC50 (MAP kinase p38 [17]): 360 nM
IC50 (TGF-beta receptor type-1 [18]): 20 nM
IC50 (TGF-beta receptor type-1 [6]): 10 nM
IC50 (TGF-beta receptor type-1 [2]): 10 nM

SMILES: Nc1nc(-c2ccc(F)cc2)c(-c2ccc3ncccc3n2)s1 [GW785804X]
IC50 (MAP kinase p38 [19]): 490 nM
IC50 (TGF-beta receptor type-1 [6]): 10 nM
IC50 (TGF-beta receptor type-1 [2]): 30 nM
IC50 (TGF-beta receptor type-1 [20]): 40 nM

SMILES: Cc1cccc(-c2n[nH]cc2-c2ccc3ncccc3n2)n1 [GW786460X]
IC50 [21]: > 16000 nM
IC50 [22]: > 16000 nM
IC50 [23]: > 16000 nM
IC50 [24]: > 16000 nM
IC50 [25]: > 16000 nM
IC50 [26]: > 16000 nM
IC50 [27]: > 16000 nM
